The values below come from paper PMC3115796 (The Journal of Cell Biology, 2011).

Experiment [1] deals with MT plus ends in HeLa cells. As to the kind of experiment: MT plus end tracking, live-cell imaging. The following applies: live or fixed cells. Type of experiment: cell-based. Put shortly: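 HeLa cells were grown in 45% DME, 45% Ham's F10 and 10% fetal calf serum. Live imaging used TIRF/widefield at 37°C in a stage-top incubator in culture medium (100× 1.49 NA objective, EMCCD, 0.065 µm/pixel). For fixed cells, −20°C methanol was applied for 15 min, with a 15-min 4% PFA postfix for SLAIN1/2 and EB1 staining, followed by immunofluorescence on a widefield microscope.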

Experiment [2] relates to SLAIN2 C terminus / full-length CLIP-170. As to the kind of experiment: GST-SLAIN2 pull-down of CLIPs and full-length CLIP-170. The experiment is classed as binding.

B1: GFP-SLAIN1: GFP-tagged SLAIN1 (protein)
chain: MMAEQVKCASPVAASGAGPGPVVNAELEVKKLQELVRKLEKQNEQLRSRAASAAAAPHLLLLQPPPPSAPPPAGACSPLATHRAPASTTSPGPGALGPAFPGTYCLPSPAPSLLCSLQPADAPFVYSKPAAGFFGGGGSPEPGTAGTPPGEAATPPLPPPTLLDEVEPLDLESLAAWSEEDDYTWLYVGSSKTFTSPEKSPSPLQWCRHVLDNPTPEMEAARRSLRFRLEQGYTSRGSPLSPQSSIDSELSTSELEDDSISMGYKLQDLTDVQIMARLQEESLRQDYASTSASVSRNSSSVSLSSGKKGTCSDQEYDRYSLEDEEEFDHLPPPQPRLPRCSPFQRGIPHSQTFSSIRDCRRSPSTQYFPSNNFQQPQYYPPQAQTADQQPNRTNGDKLRRSMPNLARMPSTAAASSNLSSPVTVRSSQSFDSSLHGAGSGVSRVPSCIPSPGQIQHRVHSVGHFPVPIRQPLKATAYVSPTVQGSSSSGSSGSSGGSGSGMPLSNGTQLYSTTGIPTPNKAAASGILGRSALPRPSLAINGSNLPRSKIAQPVRSFLQPPKPLSSLSTLRDGNWRDGCY
modifications: left off: GFP, end not stated, kept
In the case of B1, the “MT plus end tracking / localization (in words)” value in experiment [1] is reported as “colocalized with EB-positive MT ends”.

B2: GFP–CLIP-170-N: amino acids 4–309 of the rat CLIP-170 (protein)
chain: LKPSGLKAPTKILKPGSTALKTPAAAAAPLEKTVPSEKASGPPSSETQEEFVDDFRVGERVWVNGNKPGFIQFLGETQFAPGQWAGIVLDEPIGKNDGSVAGVRYFQCEPLKGIFTRPSKLTRKVQAEDEANGLQTAHARAASPLSTAAATMVSSSPATPSNIPQKPSQPVAKETSATPQISNLTKTASESISNLSEAGSVKKGERELKIGDRVLVGGTKAGVVRFLGETDFAKGEWCGVELDEPLGKNDGAVAGTRYFQCQPKYGLFAPVHKVTKIGFPSTTPAKAKAAAVRRVMATTPASLKRS
modifications: left off: GFP, end not stated, kept
For B2, the “association with SLAIN2 C terminus” value in experiment [2] was “associated with the SLAIN2 C terminus”.
